Test results taken from ChEMBL document CHEMBL1268908, “Design, synthesis, radiolabeling, and in vivo evaluation of carbon-11 labeled N-[2-[4-(3-cyanopyridin-2-yl)piperazin-1-yl]ethyl]-3-methoxybenzamide, a potential positron emission tomography tracer for the dopamine D(4) receptors” (J Med Chem, 2010).

Columns and labels:
Assay type in all cases: ADME, organism-based, Macaca mulatta
Hippocampus [1] = test: Biodistribution in rhesus monkey hippocampus at 150.3 MBq, iv after 2.25 mins; conditions: in vivo, 135 s
How it was run: (§1)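 Single male rhesus monkey anesthetized with ketamine 10 mg/kg im, head fixed. Attenuation correction by 20 min 68Ge-68Ga transmission scan. [11C]-tracer in saline (pH 7.4) given iv, specific radioactivity 2.9 TBq/μmol at injection. Dynamic 3D PET emission scan over 90 min in frames of 0.5 to 5 min. MRI T1 images used to define VOIs. Uptake expressed as […].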

Striatum [2] = test: Biodistribution in rhesus monkey striatum at 150.3 MBq, iv after 2.25 mins; conditions: in vivo, 135 s
[3] = Biodistribution in rhesus monkey retina at 150.3 MBq, iv after 2.25 mins; conditions: in vivo, 135 s
Striatum [4] = test: Biodistribution in rhesus monkey striatum at 150.3 MBq, iv after 3.5 mins; conditions: in vivo
Striatum [5] = test: Biodistribution in rhesus monkey striatum at 150.3 MBq, iv after 4.5 mins; conditions: in vivo, 0.075 h
[6] = Biodistribution in rhesus monkey cerebellum at 150.3 MBq, iv after 5.5 mins; conditions: in vivo
How it was run: (§2)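 Male rhesus monkey under ketamine (10 mg/kg im) with head fixation. After a 20 min 68Ge-68Ga transmission scan, the [11C]-labelled tracer in saline (pH 7.4) was injected iv, at 2.9 TBq/μmol specific radioactivity at injection. A dynamic 3D PET scan followed over 90 min (6×0.5, 7×1, 20×2, 8×5 min frames). Regions were defined on T1-weighted 1.5 T MRI, and uptake is given as %ID/mL.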

Hippocampus [7] = test: Biodistribution in rhesus monkey hippocampus at 150.3 MBq, iv after 6.5 mins; conditions: in vivo
How it was run: (§3)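 Male rhesus monkey under ketamine 10 mg/kg im, head fixed; 20 min 68Ge-68Ga transmission scan, then 90 min dynamic 3D PET (6×0.5, 7×1, 20×2, 8×5 min frames) after iv [11C]-labelled tracer in saline, specific radioactivity about 2.9 TBq/μmol at injection. Regions defined on T1-weighted MRI; uptake expressed as % injected dose per mL.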

[8] = Biodistribution in rhesus monkey retina at 150.3 MBq, iv after 6.5 mins; conditions: in vivo
[9] = Biodistribution in rhesus monkey occipital lobe at 150.3 MBq, iv after 9.5 mins; conditions: in vivo
[10] = Biodistribution in rhesus monkey retina at 150.3 MBq, iv after 11 mins; conditions: in vivo
Hippocampus [11] = test: Biodistribution in rhesus monkey hippocampus at 150.3 MBq, iv after 13 mins; conditions: in vivo; how it was run: as §1
Hippocampus [12] = test: Biodistribution in rhesus monkey hippocampus at 150.3 MBq, iv after 15 mins; conditions: in vivo, 0.25 h; how it was run: as §1
[13] = Biodistribution in rhesus monkey cerebellum at 150.3 MBq, iv after 15 mins; conditions: in vivo, 0.25 h; how it was run: as §2
[14] = Biodistribution in rhesus monkey cingulate cortex at 170.3 MBq, iv after 17 mins; conditions: in vivo, in the assay text read “150.3 MBq” for “170.3 MBq”; how it was run: as §1
[15] = Biodistribution in rhesus monkey entorhinal cortex at 170.3 MBq, iv after 17 mins; conditions: in vivo, in the assay text read “150.3 MBq” for “170.3 MBq”; how it was run: as §1
[16] = Biodistribution in rhesus monkey entorhinal cortex at 150.3 MBq, iv after 19 mins; conditions: in vivo; how it was run: as §1
[17] = Biodistribution in rhesus monkey retina at 150.3 MBq, iv after 19 mins; conditions: in vivo
Striatum [18] = test: Biodistribution in rhesus monkey striatum at 150.3 MBq, iv after 21 mins; conditions: in vivo, 0.35 h
[19] = Biodistribution in rhesus monkey cingulate cortex at 150.3 MBq, iv after 23 mins; conditions: in vivo; how it was run: as §2
[20] = Biodistribution in rhesus monkey cerebellum at 150.3 MBq, iv after 23 mins; conditions: in vivo; how it was run: as §2
Striatum [21] = test: Biodistribution in rhesus monkey striatum at 150.3 MBq, iv after 25 mins; conditions: in vivo
[22] = Biodistribution in rhesus monkey retina at 150.3 MBq, iv after 25 mins; conditions: in vivo
[23] = Biodistribution in rhesus monkey occipital lobe at 150.3 MBq, iv after 29 mins; conditions: in vivo; how it was run: as §3
Hippocampus [24] = test: Biodistribution in rhesus monkey hippocampus at 150.3 MBq, iv after 31 mins; conditions: in vivo; how it was run: as §3
Hippocampus [25] = test: Biodistribution in rhesus monkey hippocampus at 150.3 MBq, iv after 35 mins; conditions: in vivo; how it was run: as §3
Striatum [26] = test: Biodistribution in rhesus monkey striatum at 150.3 MBq, iv after 35 mins; conditions: in vivo
Hippocampus [27] = test: Biodistribution in rhesus monkey hippocampus at 150.3 MBq, iv after 37 mins; conditions: in vivo; how it was run: as §3
[28] = Biodistribution in rhesus monkey cingulate cortex at 150.3 MBq, iv after 37 mins; conditions: in vivo; how it was run: as §2
[29] = Biodistribution in rhesus monkey occipital lobe at 150.3 MBq, iv after 37 mins; conditions: in vivo; how it was run: as §3
[30] = Biodistribution in rhesus monkey occipital lobe at 150.3 MBq, iv after 39 mins; conditions: in vivo, 0.65 h; how it was run: as §3
Hippocampus [31] = test: Biodistribution in rhesus monkey hippocampus at 150.3 MBq, iv after 45 mins; conditions: in vivo, 0.75 h; how it was run: as §3
Striatum [32] = test: Biodistribution in rhesus monkey striatum at 150.3 MBq, iv after 45 mins; conditions: in vivo, 0.75 h
[33] = Biodistribution in rhesus monkey retina at 150.3 MBq, iv after 45 mins; conditions: in vivo, 0.75 h
Hippocampus [34] = test: Biodistribution in rhesus monkey hippocampus at 150.3 MBq, iv after 47 mins; conditions: in vivo; how it was run: as §3
Striatum [35] = test: Biodistribution in rhesus monkey striatum at 150.3 MBq, iv after 47 mins; conditions: in vivo
Striatum [36] = test: Biodistribution in rhesus monkey striatum at 150.3 MBq, iv after 49 mins; conditions: in vivo
[37] = Biodistribution in rhesus monkey cerebellum at 150.3 MBq, iv after 49 mins; conditions: in vivo; how it was run: as §2
[38] = Biodistribution in rhesus monkey retina at 150.3 MBq, iv after 57.5 mins; conditions: in vivo
[39] = Biodistribution in rhesus monkey entorhinal cortex at 150.3 MBq, iv after 62.5 mins; conditions: in vivo; how it was run: as §1
[40] = Biodistribution in rhesus monkey entorhinal cortex at 150.3 MBq, iv after 67.5 mins; conditions: in vivo, 1.125 h; how it was run: as §1
Striatum [41] = test: Biodistribution in rhesus monkey striatum at 150.3 MBq, iv after 77.5 mins; conditions: in vivo
[42] = Biodistribution in rhesus monkey occipital lobe at 150.3 MBq, iv after 77.5 mins; conditions: in vivo
[43] = Biodistribution in rhesus monkey cingulate cortex at 150.3 MBq, iv after 82.5 mins; conditions: in vivo, 1.375 h; how it was run: as §1
[44] = Biodistribution in rhesus monkey occipital lobe at 150.3 MBq, iv after 82.5 mins; conditions: in vivo, 1.375 h
Hippocampus [45] = test: Biodistribution in rhesus monkey hippocampus at 150.3 MBq, iv after 8.5 mins; conditions: in vivo; how it was run: as §3
[46] = Biodistribution in rhesus monkey cingulate cortex at 150.3 MBq, iv after 8.5 mins; conditions: in vivo; how it was run: as §1
[47] = Biodistribution in rhesus monkey cerebellum at 150.3 MBq, iv after 8.5 mins; conditions: in vivo; how it was run: as §2
Hippocampus [48] = test: Biodistribution in rhesus monkey hippocampus at 150.3 MBq, iv after 52.5 mins; conditions: in vivo, 0.875 h; how it was run: as §3
[49] = Biodistribution in rhesus monkey cerebellum at 150.3 MBq, iv after 72.5 mins; conditions: in vivo; how it was run: as §2

[11CH3]Oc1cccc(C(=O)NCCN2CCN(c3ncccc3C#N)CC2)c1
Drug uptake (Hippocampus [1]): 50.51 kBq/ml | Drug uptake (Striatum [2]): 51.53 kBq/ml | Drug uptake [3]: 36.9 kBq/ml | Drug uptake (Striatum [4]): 46.0188 kBq/ml | Drug uptake (Striatum [5]): 42.26 kBq/ml | Drug uptake [6]: 33.43 kBq/ml | Drug uptake (Hippocampus [7]): 37.33 kBq/ml | Drug uptake [8]: 44.54 kBq/ml | Drug uptake [9]: 25.01 kBq/ml | Drug uptake [10]: 49.56 kBq/ml | Drug uptake (Hippocampus [11]): 23.13 kBq/ml | Drug uptake (Hippocampus [12]): 20.97 kBq/ml | Drug uptake [13]: 19.28 kBq/ml | Drug uptake [14]: 18.9122 kBq/ml | Drug uptake [15]: 20.28 kBq/ml | Drug uptake [16]: 21.93 kBq/ml | Drug uptake [17]: 53.57 kBq/ml | Drug uptake (Striatum [18]): 18.62 kBq/ml | Drug uptake [19]: 17.4 kBq/ml | Drug uptake [20]: 16.31 kBq/ml | Drug uptake (Striatum [21]): 17.99 kBq/ml | Drug uptake [22]: 56.02 kBq/ml | Drug uptake [23]: 13.8 kBq/ml | Drug uptake (Hippocampus [24]): 14.91 kBq/ml | Drug uptake (Hippocampus [25]): 12.16 kBq/ml | Drug uptake (Striatum [26]): 13.39 kBq/ml | Drug uptake (Hippocampus [27]): 12.43 kBq/ml | Drug uptake [28]: 11.95 kBq/ml | Drug uptake [29]: 11.24 kBq/ml | Drug uptake [30]: 9.974 kBq/ml | Drug uptake (Hippocampus [31]): 10.64 kBq/ml | Drug uptake (Striatum [32]): 11.04 kBq/ml | Drug uptake [33]: 56.64 kBq/ml | Drug uptake (Hippocampus [34]): 9.35 kBq/ml | Drug uptake (Striatum [35]): 10.6 kBq/ml | Drug uptake (Striatum [36]): 10.09 kBq/ml | Drug uptake [37]: 10.45 kBq/ml | Drug uptake [38]: 55.05 kBq/ml | Drug uptake [39]: 10.43 kBq/ml | Drug uptake [40]: 7.481 kBq/ml | Drug uptake (Striatum [41]): 8.262 kBq/ml | Drug uptake [42]: 8.127 kBq/ml | Drug uptake [43]: 9.311 kBq/ml | Drug uptake [44]: 8.356 kBq/ml | Drug uptake (Hippocampus [45]): 30.9853 kBq/ml | Drug uptake [46]: 30.4104 kBq/ml | Drug uptake [47]: 27.59 kBq/ml | Drug uptake (Hippocampus [48]): 9.565 kBq/ml | Drug uptake [49]: 8.18 kBq/ml
